CHOP UPR activ: activators of apoptotic CHOP UPR arm, primary screen, cell-based, CHO-CHOP luciferase reporter, luminescence, uHTS; UPR activation; percent of tunicamycin response over DMSO baseline; activation, % at 10 µM; 330,000 compounds, 0.34% hits;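 active = at 10 µM dose, activation of 40% or more, normalized to positive control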;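 also: 100% = tunicamycin at 10 µg/mL and 0% = DMSO alone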
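System: CHO-CHOP luciferase reporter cell line; amount: 500 cells/well; buffer or medium: F12 medium containing 10% fetal bovine serum; incubation: 6 h compound exposure at 37 °C after overnight seeding; measured by: luciferase luminescence after 10 min with Steady-Glo reagent; evaluation: % reporter activation, DMSO baseline versus tunicamycin full activation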
TLR9-MyD88 inh: inhibitors of TLR9-MyD88 association in cells, primary screen, cell-based, CHO, BLA complementation, fluorescence; Toll-like receptor 9 (Homo sapiens) + Myeloid differentiation primary response protein …; CCF4 FRET ratio; inhibition, % at 4.98 µM; 340,000 compounds, 0.21% hits; AID 504734, 2011;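 active = inhibition above the mean over all tested compounds plus 3 SD, cut at about 21% in these data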;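 also: 0% = DMSO only wells and 100% = clavulanate BLA inhibitor control wells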
UPR XBP1 act: activators of adaptive XBP1 UPR arm, primary screen, cell-based, CHO-XBP1 luciferase reporter, luminescence, uHTS | 330,000 compounds, 0.33% hits | AID 463104, 2010 | IRE1-XBP1 UPR activation; percent of tunicamycin response, DMSO as zero | activation, % at 20 µM;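 active = versus positive control, 20 µM dose yields 30% or more activation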;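 also: 100% = tunicamycin at 10 µg/mL and 0% = DMSO only wells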
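Signal: luciferase luminescence; Assay system: CHO-XBP1 luciferase reporter cells; Amount: one thousand reporter cells per well; Dosing: 20 µM single concentration, DMSO 1%; Benchmarks: high control tunicamycin 10 µg/mL final, low control DMSO vehicle only; Schedule: 6 h compound exposure at 37 °C, 5% CO2; Evaluation: percent activation relative to tunicamycin reference.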
CHOP inh: inhibitors of CHOP promoter induction, primary screen, cell-based, unfolded protein response, luciferase reporter. CHO-K1 CHOP-promoter luciferase, tunicamycin-induced, 15-18 h. inhibition, % at 10 µM. 220,000 compounds, 3.8% hits;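 active = compounds that reduced the stress-induced luciferase reporter signal by more than about 70% of percent inhibition, limit read from the data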;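 also: 0% = tunicamycin plus vehicle and 100% = wells without tunicamycin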
TLR4-MyD88 BLA: inhibitors of TLR4-MyD88 association in cells, primary screen, cell-based, HeLa CL3-4, BLA complementation, FRET ratio | inhibition, % at 8.4 µM | AID 861, 2007 | Toll-like receptor 4 (Homo sapiens) + Myeloid differentiation primary response protein … | HeLa CL3-4 TLR4/MyD88 BLA complementation | 200,000 compounds, 0.18% hits; in the data active = inhibition above about 25%;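 also: 0% = vehicle and 100% = reference inhibitor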
NOD2-RIPK2 inh: NOD2-RIPK2 binding disruptors in cells, primary screen, fluorescence, CHO cells, BLA complementation. 360,000 compounds, 0.38% hits. CCF4 ratio. Receptor-interacting serine/threonine-protein kinase 2 (Homo sapiens), O43353. inhibition, % at 4.98 µM. AID 624267, 2012; in the data active = inhibition above about 21%;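 also: 0% = vehicle only and 100% = reference blocker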
Target sequence (O43353 whole entry, looked up): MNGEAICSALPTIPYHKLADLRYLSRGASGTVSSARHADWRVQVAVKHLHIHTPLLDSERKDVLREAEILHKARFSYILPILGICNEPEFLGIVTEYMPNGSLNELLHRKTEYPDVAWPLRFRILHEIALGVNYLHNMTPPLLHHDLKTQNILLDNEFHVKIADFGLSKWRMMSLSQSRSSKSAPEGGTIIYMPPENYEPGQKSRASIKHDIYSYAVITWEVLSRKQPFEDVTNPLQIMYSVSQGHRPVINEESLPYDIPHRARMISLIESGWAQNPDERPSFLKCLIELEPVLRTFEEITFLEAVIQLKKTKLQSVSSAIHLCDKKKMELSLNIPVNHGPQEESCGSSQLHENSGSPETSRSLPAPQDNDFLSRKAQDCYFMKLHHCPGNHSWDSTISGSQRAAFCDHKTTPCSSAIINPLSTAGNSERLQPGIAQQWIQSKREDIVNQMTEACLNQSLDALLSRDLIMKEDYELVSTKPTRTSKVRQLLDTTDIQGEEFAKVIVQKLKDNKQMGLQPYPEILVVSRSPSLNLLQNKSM
NOD2-RIPK2 conf: NOD2-RIPK2 binding disruptors, retest, confirmation, fluorescence, CHO cells, BLA complementation, triplicate; shares compounds with NOD2-RIPK2 inh; CCF4 FRET; inhibition, % at 4.98 µM; 1,200 compounds, 70% hits; AID 624370, 2012;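 active = mean inhibition across replicates above a set limit taken from the earlier primary screen, cut at about 21% in these data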;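 also: 0% = DMSO-only wells and the high end = clavulanate BLA-blocked wells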
BLA counter: counter-screen for NOD2-RIPK2 interaction inhibitors: BLA reporter; shares compounds with NOD2-RIPK2 inh; CHO BLA reporter, CCF4 FRET ratio, counterscreen; inhibition, % at 4.98 µM; 1,200 compounds, 57% hits;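 active = mean inhibition above the low-control mean inhibition plus three low-control SD, cut at about 11% in these data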;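 also: 0% = DMSO only wells and 100% = clavulanate high control wells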
Starred values were filed as active, the others as inactive; / = no result given. This excerpt belongs to a sample that is enriched for hits.

SMILES	CHOP UPR activ	TLR9-MyD88 inh	UPR XBP1 act	CHOP inh	TLR4-MyD88 BLA	NOD2-RIPK2 inh	NOD2-RIPK2 conf	BLA counter
C=C1C(=O)[C@@]23[C@H](O)C[C@@H]4C(C)(C)CC[C@H](O)[C@]4(C)[C@@H]2C[C@H](O)[C@@H]1[C@H]3O	17	6	-5	-35	-11	-5	/	/
COCCNc1nc(NCCOc2ccccc2)c2sc(-c3ccccc3)cc2n1	/	/	/	/	/	2	/	/
O=C(CNC(=O)c1cccc([N+](=O)[O-])c1)OCCCC(=O)c1ccc(F)cc1	0	-1	-2	/	/	26*	-8	-4
CC(=O)Nc1ccc(S(=O)(=O)Nc2nc3ccccc3nc2Nc2ccc3ccccc3c2)cc1	2	4	3	23	-10	22*	-5	-2
c1ccc(-c2noc(CSc3nnc(Cc4cccs4)n3-c3ccccc3)n2)cc1	1	7	0	14	0	-2	/	/
Cc1sc(N/N=C/c2cccs2)nc1-c1ccccc1	0	-2	1	-21	6	-8	/	/
Cc1c(C(=O)NC(C(C)C)C(C)C)cccc1[N+](=O)[O-]	-1	3	-2	36	-3	-7	/	/
Cn1c(NCc2cccnc2)nc2cc(-c3cccc(C(=O)NCCO)c3)sc2c1=O	/	/	/	/	/	12	/	/
O=[N+]([O-])c1ccc(NN=Cc2cccc([N+](=O)[O-])c2)cc1	/	1	/	/	/	-6	/	/
O=C(O)C(=Cc1ccc([N+](=O)[O-])cc1)c1cccc(Cl)c1	/	4	/	/	/	-5	/	/
COc1ccccc1-c1ccc(/C=C2\C=CC(=O)O2)o1	22	/	3	-7	/	48*	45*	49*
Cc1ccc(-c2csc3nc(C)n(-n4c(C)ccc4C)c(=O)c23)o1	0	-9	-4	64	8	49*	0	-1
Cc1ccc(C2SCCN2C(=O)c2ccc([N+](=O)[O-])cc2)cc1 (centres undefined)	0	-4	-1	28	-7	-10	/	/
O=C1[C@H]2[C@@H](c3ccc(F)cc3)N3C(=O)N(c4cccc(F)c4)C(=O)[C@@]3(Cc3ccc(Cl)cc3)[C@H]2C(=O)N1C1CCCCC1	4	4	2	/	/	-3	/	/
COc1ccc(-c2nc(CS(=O)CC(=O)NC3CCCc4ccccc43)c(C)o2)cc1OC (centres undefined)	0	-4	2	12	-10	27*	-8	-6
COC(=O)c1cn(N(C)c2ncc(C(F)(F)F)cc2Cl)c(=O)c2ccccc12	-3	5	1	-53	2	-4	/	/
Cc1[nH]nc(C(F)(F)F)c1N=NN1CCOCC1	/	-2	/	/	/	44*	12	-4
CCCCCCN(C(=O)CCCCCN1C(=O)NC(c2ccc(-c3ccccc3)cc2)C(C(=O)OCc2ccccc2)=C1C)C(C)C(=O)NCCCC (centres undefined)	2	/	-1	16	0	/	/	/
O=C1C(Cl)=C(Nc2ccc3cn[nH]c3c2)C(=O)c2ccccc21	/	3	/	107*	/	91*	79*	28*
CC(=O)NN(O)C1N(C)C(=O)N(Cc2ccccc2)C1(C)C (centres undefined)	0	2	0	/	/	-7	/	/
Cc1nnc(SCCn2c(N3CCC(Cc4ccccc4)CC3)nc3c2c(=O)[nH]c(=O)n3C)s1	1	/	0	13	/	/	/	/
C(=C\c1ccco1)/C1=NN(c2ccccc2)C(c2ccco2)C1 (centres undefined)	7	-23	5	74*	15	22*	32*	60*
CCCCNc1c(-c2ccc(-c3ccc(C(C)=O)cc3)c(OC)c2)nc2cnccn12	4	9	2	/	/	23*	21	30*
CCOC(=O)C1(C)Oc2ccccc2C(C(=O)OC)=C1C(=O)OC (centres undefined)	5	0	1	/	/	2	/	/
CCOC(=O)c1c(NC(=O)c2ccco2)sc2c1CCCC2	-1	3	0	4	2	3	/	/
SMILES	CHOP UPR activ	TLR9-MyD88 inh	UPR XBP1 act	CHOP inh	TLR4-MyD88 BLA	NOD2-RIPK2 inh	NOD2-RIPK2 conf	BLA counter
CN(C(=O)c1cccc(NC(=O)Cc2cccc(NC(=O)C3CCN(C(=O)C4CCCC4)CC3)c2)c1)C1CC1	/	-7	/	/	/	-6	/	/
CCOc1ccc(CNC(=O)c2ccc(Sc3ccc(Cl)cc3)c(NC(C)=O)c2)cc1	-2	4	0	40	-4	33*	1	2
O=[N+]([O-])c1ccc(S(=O)(=O)Nc2ccc(-c3csc(-c4ccccc4)n3)cc2)cc1	-2	/	-1	19	6	/	/	/
CCCOC(=O)COC(=O)c1ccccc1NC(=O)c1ccccc1	-3	7	-1	63	5	-8	/	/
CC1(C(=O)NCc2cccc(C(F)(F)F)c2)CCN1CCc1ccccc1 (centres undefined)	/	/	/	/	/	-3	/	/
O=C(NCCc1ccccc1)C1CC(=O)N(CCc2ccccc2)C1 (centres undefined)	2	3	-2	/	/	6	/	/
O=C(CCN1C(=O)C2C3C=CC(C3)C2C1=O)Nc1ccc2c(c1)OCO2 (centres undefined)	3	-7	-4	-33	6	-4	/	/
N#CC(C#N)=C1C=CC=CN1/C(=C\c1ccco1)C(=O)c1ccc(Cl)cc1	/	19	/	111*	-9	94*	91*	17*
COc1ccc(S(=O)(=O)N(C)c2ccc(C(=O)NCc3ccccn3)cc2)cc1OC	-1	-3	0	/	/	2	/	/
O=C(CCN1C(=O)/C(=C\c2cccs2)SC1=S)NC1=NCCS1	2	3	-3	3	1	-3	/	/
COc1ccccc1/C=C(/NC(=O)c1ccc(Cl)cc1Cl)C(=O)O	0	7	0	23	-7	32*	7	1
CCCCn1c(N)c(N(CC(C)C)C(=O)c2oc3c(Cl)cccc3c2C)c(=O)[nH]c1=O	-1	-1	1	/	/	-8	/	/
O=C(N/N=C/c1c(O)n(-c2ccccc2Cl)c(=O)c2ccccc12)C1COc2ccccc2O1 (centres undefined)	3	14	0	37	10	23*	26*	39*
Nc1cc2c(cc1Cl)-c1ccc([N+](=O)[O-])cc1C2=NO	/	0	/	/	/	22*	18	26*
c1ccc(Sc2cnc3ccccc3n2)cc1	3	-1	2	38	8	-6	/	/
O=C(N/N=C/c1cc(Cl)cc(Cl)c1O)c1ccncc1	-3	18	0	75*	/	32*	26*	26*
Cc1cc(N(CC(=O)NC(C)C)S(C)(=O)=O)ccc1Br	0	-13	2	19	2	24*	-7	-3
COCCNC(=O)c1cn(C)c2ccc(S(=O)(=O)N3CCCC3)cc2c1=O	0	-1	-8	/	/	0	/	/
